Casp6 inh: caspase-6 (human) enzyme inhibition; P55212; 350,000 compounds, 0.53% hits; inhibition, % at 12.5 µM; purified caspase-6, Z-VEID-R110 cleavage fluorescence;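 active means mean inhibition across replicates at least about 35%, with every replicate also reaching that limit, limit read from the data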
Target sequence (P55212 24-179 limits assumed): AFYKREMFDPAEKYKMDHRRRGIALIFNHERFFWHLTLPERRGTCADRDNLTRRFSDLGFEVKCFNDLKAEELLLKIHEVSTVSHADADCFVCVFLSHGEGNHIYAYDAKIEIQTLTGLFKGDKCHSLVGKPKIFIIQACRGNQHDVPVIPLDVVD
Target sequence (P55212 194-293 limits assumed): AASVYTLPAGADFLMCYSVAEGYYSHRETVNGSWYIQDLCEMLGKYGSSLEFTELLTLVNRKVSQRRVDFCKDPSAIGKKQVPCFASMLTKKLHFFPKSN
DNMT1 inh: DNMT1 (human) enzyme inhibition. inhibition (reported as % activation of signal), % at 10 µM. AID 588458. 360,000 compounds, 0.83% hits. P26358. DNMT1 molecular beacon, Hinp1I cleavage, fluorescence
NS3 helicase inh: inhibitors of Hepatitis C virus NS3 helicase. NS3 helicase DNA unwinding, Cy5 molecular beacon fluorescence. inhibition, % at 10.9 µM. 290,000 compounds, 0.56% hits. AID 1800;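 active means inhibition above the mean of all tested compounds plus 3 SD, set per campaign, cut at about 35% in these data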
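Assay system – hepatitis C virus NS3 helicase domain fragment enzyme · Buffer or medium – MOPS pH 6.5, MgCl2, DTT, Tween20, BSA · Reagent – Cy5/quencher beacon DNA duplex and ATP to start · Compound – single 10.9 µM dose · Timing – 1 h at 25 °C · Technique – Cy5 beacon fluorescence read at start and 1 h · Measure – % inhibition of unwinding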
NSD2 HMT inh: inhibitors of human histone methyltransferase NSD2; inhibition, % at 12.5 µM; 310,000 compounds, 0.54% hits; O96028; NSD2 peptide methylation, AlphaScreen, 120 min; AID 743445
A number is an active result; - = inactive; . = no result shown; + = active, no number. An excerpt weighted towards active compounds, which were near 1.5% of everything screened. Unless noted, no stated cut-off is given here; in the data, active means inhibition above about 50%; inactive means the rest.

SMILES | Casp6 inh | DNMT1 inh | NS3 helicase inh | NSD2 HMT inh
CN1CCCCC(NC(=O)COCc2ccccc2)C1=O (stereo not drawn) | 37.8 | . | . | .
COC(=O)[C@H]1[C@H](CO)[C@H]2Cn3c(ccc(C4=CCCCC4)c3=O)[C@H]2N1C(=O)C1CC1 | - | . | . | .
O=C1Nc2cc(Cl)cnc2N2CCCC12 (stereo not drawn) | 39.7 | - | - | .
COc1ccccc1C#Cc1ccc2c(c1)[C@@H]1[C@@H](CCN1S(=O)(=O)c1ccc(F)cc1)[C@@H](CO)N2 | - | . | . | .
COc1cccc(NC(=O)CN(c2cccc(C(F)(F)F)c2)S(C)(=O)=O)c1 | . | - | - | -
CCOC(=O)c1c(NCC2CCCO2)c2ccccc2[nH]c1=O (stereo not drawn) | . | - | - | -
CCCN(C)C[C@@H]1Oc2cc(C#C[C@@H](C)O)ccc2S(=O)(=O)N([C@H](C)CO)C[C@@H]1C | - | . | . | .
CS(=O)(=O)N1[C@@H]2c3ccc(-c4ccc(F)cc4)c(=O)n3C[C@@H]2[C@@H](CO)[C@@H]1C(=O)O | - | . | . | .
O=C1c2ccccc2C(=O)N1CCc1c(-c2ccccc2)[nH]c2ccccc12 | - | - | . | .
CCN1/C(=C/c2ccc3cc(C)ccc3[n+]2CC)Sc2cc(C)c(C)cc21 | - | - | - | 161
O=C(Cc1ccccn1)N[C@H]1CC[C@H](CCn2cc(-c3ccccc3)nn2)O[C@@H]1CO | - | . | . | .
O=C(CSc1nnnn1-c1ccc(Cl)cc1)N1CCNC1=O | - | - | . | -
O=C(C[C@H]1CC[C@@H](NC(=O)c2ccc(F)cc2)[C@H](CO)O1)NCCc1ccccc1 | - | . | . | .
CN=C(Nc1cccnc1)c1cccc(C(F)(F)F)c1 | 65.2 | - | - | -
CCNC(=O)C[C@@H]1CC[C@H]2[C@@H](COC[C@@H](O)CN2C(=O)C2CC2)O1 | - | . | . | .
C(=N\Nc1nc(-c2ccccc2)cs1)/c1ccncc1 | - | - | - | -
Cc1noc(C)c1NC(=O)Nc1ccc2c(c1)CC(=O)N([C@@H](C)CO)C[C@@H](C)[C@H](CN(C)Cc1ccncc1)O2 | - | . | . | .
CCSc1nnc(NC(=O)CSc2sc3c(O)cc(=O)[nH]c3c2C#N)s1 | 44.1 | 77.1 | - | -
Fc1cccc(Nc2nc(-c3ccncc3)nc3ccccc23)c1 | 53 | - | - | -
O=C(Nc1nc2ccc(F)cc2s1)c1cccc(S(=O)(=O)N2CCc3ccccc32)c1 | - | - | - | -
COC(=O)c1cccc(C(=O)N2CCCC(C(=O)c3cccc(OC(C)C)c3)C2)c1 (stereo not drawn) | 39 | - | - | -
Cc1cc(C(=O)COC(=O)c2cc(Cl)c(O)c(Cl)c2)c(C)n1C | 58 | 55 | . | -
COc1ccc(NC(=O)Nc2ccc3c(c2)C(=O)N([C@@H](C)CO)C[C@H](C)[C@H](CN(C)Cc2ccc(Cl)c(Cl)c2)OCCCC[C@@H](C)O3)cc1 | - | . | . | .
C/C(=N\NC(=O)c1cc(O)ccc1O)c1cccc(NC(=O)c2cccc(Cl)c2)c1 | 39.3 | - | - | -
CC(=O)COC(=O)C1CCN(S(=O)(=O)c2cc([N+](=O)[O-])ccc2Cl)CC1 | - | 56 | - | -
SMILES | Casp6 inh | DNMT1 inh | NS3 helicase inh | NSD2 HMT inh
Cc1ccc(C(=O)CSC2=C(C#N)C(c3ccco3)CC(=O)N2)c(C)c1 (stereo not drawn) | . | 64.3 | - | -
COC(=O)[C@@H]1[C@@H](CO)[C@@H]2Cn3c(cccc3=O)[C@@H]2N1CC1CCOCC1 | 74 | . | . | .
CN(C)c1ccc(/C=c2\sc3nc(-c4ccccc4)nn3c2=O)cc1 | . | . | - | .
O=C([C@@H]1[C@@H](CO)[C@@H]2Cn3c(cccc3=O)[C@@H]2N1Cc1cc(F)ccc1F)N1CCOCC1 | 49 | . | . | .
O=C(N/N=C/c1ccc([N+](=O)[O-])o1)c1cn(-c2ccccc2)nc1-c1ccc(Cl)cc1 | - | 50 | - | -
OC(COc1cccc2ccccc12)CN1CCOCC1 (stereo not drawn) | - | - | . | -
C[C@@H]1CCCCO[C@H](CN(C)Cc2ccc3c(c2)OCO3)[C@@H](C)CN([C@@H](C)CO)C(=O)c2cc(NS(=O)(=O)c3ccccc3)ccc2O1 | 35 | . | . | .
CCCc1cn(CC[C@@H]2CC[C@H](NC(=O)Cc3cccnc3)[C@@H](CO)O2)nn1 | - | . | . | .
CCCOc1ccc(CN(C(=O)c2cccc(OC)c2)C2CCS(=O)(=O)C2)cc1 (stereo not drawn) | - | - | - | -
Nc1ccc2cc3[nH]c4cc(N)ccc4c3nc2c1 | - | 194 | . | -
O=C(O)c1cccnc1SCc1ccc([N+](=O)[O-])cc1 | - | - | - | -
O=C(O)c1ccc(CCCc2ccccc2)cc1 | - | - | . | -
COCCCNc1c2c3c(cccc3[nH]c1=O)C(=O)c1ccccc1-2 | - | + | - | .
Cc1ccc(OCC(=O)Nc2cc(S(=O)(=O)N3CCOCC3)ccc2N2CCCC2)cc1 | - | - | . | -
CCCNC(=O)N1CC2(C1)[C@H](c1ccccc1)[C@@H](CO)N2CC1CC1 | - | . | . | .
COc1ccc(N(C)S(=O)(=O)c2cccc(C(=O)NCC(c3ccco3)N3CCCC3)c2)cc1 (stereo not drawn) | - | - | . | -
O=C(O)c1cccc(N2C(=O)/C(=C/c3ccc(SCc4ccc(Cl)cc4)o3)SC2=S)c1 | 72 | 84 | - | 112
COc1ccc(S(=O)(=O)NNC(=O)Cc2csc(C)n2)cc1[N+](=O)[O-] | 56 | - | . | -
CCC(CC)C(=O)N(C)c1c(C)nc2c(OCc3ccc(Cl)cc3Cl)cccn12 | - | - | . | -
C[C@@H]1CN([C@H](C)CO)C(=O)c2cc(/C=C/c3ccccc3)cnc2O[C@H]1CN(C)C(=O)c1ccc2c(c1)OCO2 | - | . | . | .
Cc1ccc2c3c(cccc13)-c1ccccc1C2=O | - | - | - | -
CN(C)CCCNC(=O)C[C@H]1CC[C@@H]2[C@H](COc3ccc(NC(=O)C4CCC4)cc3C(=O)N2C)O1 | - | . | . | .
CCn1cc(C(=O)O)c(=O)c2cc(F)c(N3CCN(C(=S)NC(=O)c4ccc(F)cc4)CC3)cc21 | - | - | - | -
CNC(=O)c1ccccc1NC(=O)C1CC(=O)N(C(C)C)C1 (stereo not drawn) | 66 | - | - | -
Cc1ccccc1-c1ccc([C@H]2[C@H](CO)N3CCCCN(C(=O)CN4CCOCC4)C[C@@H]23)cc1 | - | . | . | .
SMILES | Casp6 inh | DNMT1 inh | NS3 helicase inh | NSD2 HMT inh
O=C(O)c1c[nH]c2c([N+](=O)[O-])cccc2c1=O | 35.8 | - | . | -
CCCC(=O)Nc1ccc2c(c1)OC[C@H](C)N(Cc1ccccc1)C[C@@H](C)[C@H](OC)CN(C)C2=O | - | . | . | .
COc1ccc(NC(=O)C2Cc3c(-c4cccc(C(N)=O)c4)ccnc3O2)cn1 (stereo not drawn) | - | - | . | -
C[C@@H]1CN([C@H](C)CO)C(=O)Cc2cc(NC(=O)C3CCCCC3)ccc2O[C@@H]1CN(C)CC1CC1 | - | . | . | .
COC(=O)c1ccc(C2/C(=C(\O)c3ccc4c(c3)OCCO4)C(=O)C(=O)N2CCCN2CCOCC2)cc1 (stereo not drawn) | - | - | - | -
COc1ccc(OCCN2CCC(C(=O)NC(c3ccccn3)c3ccccc3OC)CC2)cc1 (stereo not drawn) | 49 | - | . | -
CCC(=O)N(C1=C(NC)C(=O)c2ccccc2C1=O)C(C)C | 72 | - | - | .
C[C@@H]1CN([C@H](C)CO)S(=O)(=O)c2ccc(-c3ccc(F)cc3)cc2O[C@@H]1CN(C)C | - | . | . | .

Source: PubChem
